Measured values reported in PubChem BioAssay.
The source made the active and inactive calls.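 Rule for the calls, unless noted: active = inhibition at or above 50% at 10 µM; inactive = inhibition below 50%.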

Assays:
[1] = inhibitors of TNFa-induced NFkB p65 translocation, primary screen, imaging, HUVEC, MLSMR starter and 10KST1 sets (AID 438;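 active = inhibition above 20% together with a positive visual image hit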;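 note: compound added about 3h40 before a 20 min TNFalpha stimulation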;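 for inhibition: signal is the nuclear over cytoplasmic p65 intensity ratio per well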); details: HUVEC TNFa-induced p65 nuclear translocation; cell count: measured here: nuclei count (cytotoxicity indicator), at 2.08 µM; inhibition: at 2 µM, stronger effect = higher value, 0% TNFa-plus-vehicle, 100% no-TNFa wells
[2] = inhibitors of mutant huntingtin aggregation, primary screen, imaging, exon1htt(103Q)mCFP cells, high-content imaging (AID 483;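 active = visual image review flags a hit and inhibition of aggregation exceeds 20%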;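 note: compound exposure lasted 3 days before fixation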;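 for nuclei count: percent of the per-plate median nuclei count of sample wells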); details: exon1htt(103Q)mCFP cell line, aggregate imaging, at 2 µM; inhibition of aggregation: stronger effect = higher value; nuclei count: measured here: cell count, toxicity
[3] = inhibitors of E-selectin induction by TNFa, primary screen, imaging, HUVEC, immunofluorescence, MLSMR starter and 10KST1 sets (AID 487;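 active = visually confirmed hit in the image check and inhibition above 20%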;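 for inhibition: signal is fraction of cell area covered by stained E-selectin grains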;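 for nuclei count: 100% = median nuclei count of all wells on the same plate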); details: HUVEC TNFalpha-induced E-selectin immunofluorescence imaging, at 2 µM; inhibition: stronger effect = higher value; nuclei count: measured here: cell number, toxicity
[4] = target: Voltage-gated potassium channel subunit beta-2 (Rattus norvegicus) (UniProt P62483); assay: KvBeta enzyme negative modulators, primary screen, biochemical, NADPH fluorescence (AID 622;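 active = fluorescence slope higher than the sample average by over 3 SD, cut at about -0.22 in these data, passing the limit was not always enough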;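 note: slope of raw intensity against log time taken from 70 to 1610 s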); details: recombinant KvBeta, 4-cyanobenzaldehyde reduction, at 10 µM, stronger effect = higher value
Chain of Voltage-gated potassium channel subunit beta-2 (Rattus norvegicus) (P62483 whole entry, looked up): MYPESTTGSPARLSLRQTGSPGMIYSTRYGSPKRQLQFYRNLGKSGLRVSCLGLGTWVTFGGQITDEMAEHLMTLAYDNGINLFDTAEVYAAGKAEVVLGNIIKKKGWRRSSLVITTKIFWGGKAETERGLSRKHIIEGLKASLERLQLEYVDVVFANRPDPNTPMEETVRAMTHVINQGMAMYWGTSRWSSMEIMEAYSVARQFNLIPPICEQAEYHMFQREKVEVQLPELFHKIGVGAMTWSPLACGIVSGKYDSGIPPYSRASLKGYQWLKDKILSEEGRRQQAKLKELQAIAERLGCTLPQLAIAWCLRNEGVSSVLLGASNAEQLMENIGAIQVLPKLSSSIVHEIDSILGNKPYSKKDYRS

[5] = target: Voltage-gated potassium channel subunit beta-2 (Rattus norvegicus) (UniProt P62483); assay: KvBeta positive modulators, primary screen, biochemical, NADPH fluorescence (AID 623;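 active = NADPH fluorescence slope more negative than the mean of all samples by about 3 SD, 99.7% confidence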;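 note: fluorescence intensity change per second fitted from 20 to 320 s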); details: Recombinant KvBeta, NADPH fluorescence decrease slope, 10 min; at 10 µM; stronger effect = lower value
[6] = target: Muscarinic acetylcholine receptor M4 (Homo sapiens) (UniProt P08173); assay: compounds altering M4/GIRK thallium flux, either direction, primary screen, M4 allosteric agonist project, cell-based, HEK293 M4/GIRK, BTC-AM (AID 625;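 active = fluorescence slope after compound addition differing from the mean of all tested samples at 99.7% confidence, mostly higher but some lower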;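 note: thallium influx through GIRK channels coupled to M4 in HEK293 cells with BTC-AM dye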); details: at 10 µM, actives lie on both sides
Chain of Muscarinic acetylcholine receptor M4 (Homo sapiens) (P08173 whole entry, looked up): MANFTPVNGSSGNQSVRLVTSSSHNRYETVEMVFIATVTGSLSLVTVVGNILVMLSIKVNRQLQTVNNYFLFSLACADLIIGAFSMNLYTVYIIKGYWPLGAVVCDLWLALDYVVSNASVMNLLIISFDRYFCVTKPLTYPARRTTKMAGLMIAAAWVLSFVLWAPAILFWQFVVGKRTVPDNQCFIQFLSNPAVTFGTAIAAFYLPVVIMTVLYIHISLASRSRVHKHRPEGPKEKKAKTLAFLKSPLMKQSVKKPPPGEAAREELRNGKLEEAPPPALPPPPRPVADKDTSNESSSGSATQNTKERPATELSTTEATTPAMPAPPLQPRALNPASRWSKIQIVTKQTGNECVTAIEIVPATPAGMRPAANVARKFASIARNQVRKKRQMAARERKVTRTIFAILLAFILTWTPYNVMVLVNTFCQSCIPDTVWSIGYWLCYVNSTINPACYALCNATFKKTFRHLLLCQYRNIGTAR
In short: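 assay system = HEK293 cells with M4 receptor and GIRK channels | medium = pH 7.3 thallium assay buffer | doses = 10 µM final, single point | timing = cells overnight at 37 °C, BTC-AM loading 1 h, reads 2 min total | signal = BTC-AM fluorescence, 1 Hz kinetic reads | read-out = post-addition slope, 15–24 s, of baseline-normalized fluorescence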

[7] = inhibitors of Sendai virus-induced IRF3 signaling, primary screen, TLR/RLR signaling modifier project, cell-based, Sendai virus stimulus, luciferase, 10K MLSCN set (AID 602276); details: HEK293 RL24 IRF3 luciferase reporter, at 10 µM, stronger effect = higher value;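 note: firefly luciferase from ISG56 promoter only with Renilla not read in this screen; 0% = Sendai virus plus DMSO and 100% = medium plus DMSO without virus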
[8] = inhibitors of poly I:C-induced TLR3 signaling, primary screen, cell-based, poly I:C stimulus, luciferase, 10K MLSCN set (AID 602277;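 active = inhibition of the reporter signal at or above 50%; inactive = inhibition below 50%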); details: HEK293-TLR3 RL24 IRF3 luciferase reporter, at 10 µM, stronger effect = higher value

SMILES | cell count [1] | inhibition [1] | inhibition of aggregation [2] | nuclei count [2] [%] | inhibition [3] | nuclei count [3] [%] | fluorescence slope [4] | NADPH fluorescence slope [5] | fluorescence slope [6] | inhibition [7] | inhibition [8]
CSc1ccccc1C(=O)NC1CC2CCC1C2 (stereo unspecified) | 246 | 4.5% (inactive) | 13.1% (inactive) | 93.5 | 15.4% (inactive) | 91.1 | -0.535 (inactive) | -1.1e-05 (inactive) | 0.00469 (inactive) | 24.1% (inactive) | 24.1% (inactive)
COc1ccc(-c2[nH]nc3c2C(c2ccccc2OC(=O)N2CCOCC2)C(C#N)=C(N)O3)cc1 (stereo unspecified) | 663 | -15.1% (inactive) | -9.9% (inactive) | 104 | -15.6% (inactive) | 104 | -0.574 (inactive) | -3.5e-05 (inactive) | 0.00609 (inactive) | 25.8% (inactive) | 19% (inactive)
CCOCCCNc1ncnc2c1[nH]c1ccccc12 | 252 | 7.8% (inactive) | -7.5% (inactive) | 72.9 | -49.2% (inactive) | 109 | -0.513 (inactive) | -0.000137 (inactive) | 0.00341 (inactive) | -24.7% (inactive) | -100% (inactive)
FC(F)(F)COc1nc(N2CCCCC2)nc(N2CCNCC2)n1 | 372 | -7.9% (inactive) | -3.5% (inactive) | 99.5 | 13.6% (inactive) | 109 | -0.321 (inactive) | -5.4e-05 (inactive) | 0.00559 (inactive) | 4.6% (inactive) | 21.6% (inactive)
CCc1nc(SCC(=O)Nc2nccs2)c2oc3ccccc3c2n1 | 347 | 4% (inactive) | 12.5% (inactive) | 104 | -14.6% (inactive) | 116 | -0.283 (inactive) | -2.5e-06 (inactive) | 0.00667 (inactive) | 1.9% (inactive) | -8.08% (inactive)
Cc1cc(C)c(Cn2c(=O)n(CCCC(=O)NCc3ccco3)c(=O)c3ccccc32)c(C)c1 | 744 | -4.2% (inactive) | 5.8% (inactive) | 100 | -64.2% (inactive) | 112 | -0.578 (inactive) | -2.4e-05 (inactive) | 0.00693 (inactive) | 14.8% (inactive) | 17.8% (inactive)
Cc1ccc(NC2c3ncccc3C(=O)N2C2CCCCC2)cc1C (stereo unspecified) | 465 | 0.7% (inactive) | -11.9% (inactive) | 119 | -28% (inactive) | 102 | -0.276 (inactive) | -8.5e-06 (inactive) | 0.00562 (inactive) | 1.86% (inactive) | 7.53% (inactive)
O=C1COc2ccc(C(=O)NCc3ccco3)cc2N1 | 668 | -0.8% (inactive) | -4.2% (inactive) | 79.6 | 85.2% (active) | 82.3 | -0.575 (inactive) | -3.7e-05 (inactive) | 0.00601 (inactive) | -3.82% (inactive) | 9.4% (inactive)
O=C1C=C(NCc2ccco2)C2(CCCCC2)O1 | 495 | 7.6% (inactive) | 0.6% (inactive) | 97.5 | -229% (inactive) | 125 | -0.569 (inactive) | -5.7e-05 (inactive) | 0.00577 (inactive) | 17.4% (inactive) | 20.2% (inactive)
COc1cc(OC)cc(-c2nnc(Nc3nc4c(F)cccc4s3)o2)c1 | 345 | -3.8% (inactive) | 12% (inactive) | 84.3 | 28.3% (inactive) | 92.1 | -0.336 (inactive) | 7e-05 (inactive) | 0.0196 (active) | 17.6% (inactive) | 12.9% (inactive)
Cc1cc(NC(=O)NC(=O)c2cccc(OC(F)(F)C(F)F)c2)n[nH]1 | 520 | -14% (inactive) | -5.5% (inactive) | 76.8 | -45% (inactive) | 102 | -0.539 (inactive) | 0.000153 (inactive) | 0.00729 (inactive) | -14.7% (inactive) | -48.5% (inactive)
COc1ccccc1-c1c(C)nn2c(N3CCC4(CC3)OCCO4)cc(C)nc12 | 540 | -2.1% (inactive) | -9.7% (inactive) | 91.2 | -42.2% (inactive) | 111 | -0.545 (inactive) | -4.6e-05 (inactive) | 0.00547 (inactive) | 13.5% (inactive) | 12.2% (inactive)
CCc1ccc2nc(NC(=O)CSCc3c(C)noc3C)sc2c1 | 416 | -2% (inactive) | -12.1% (inactive) | 105 | -87.1% (inactive) | 112 | -0.463 (inactive) | 1.1e-05 (inactive) | 0.00795 (inactive) | -52.6% (inactive) | -109% (inactive)
COC(=O)c1ccccc1NC(=O)Nc1cccs1 | 567 | -11.5% (inactive) | -4.6% (inactive) | 96.1 | -29.5% (inactive) | 110 | -0.425 (inactive) | -9.4e-05 (inactive) | 0.00583 (inactive) | 10.3% (inactive) | 11.6% (inactive)
CCCS(=O)(=O)N1CCN(C(=O)CCC2CCCC2)CC1 | 222 | 8.5% (inactive) | 15.8% (inactive) | 77.9 | -18.1% (inactive) | 148 | -0.435 (inactive) | -3.3e-05 (inactive) | 0.00496 (inactive) | 10.9% (inactive) | 17.4% (inactive)
CC(C)(C)C1=C[C@@H](CO)C[C@@H](CO)C1 | 734 | -3.5% (inactive) | -19.6% (inactive) | 103 | -25.8% (inactive) | 138 | -0.391 (inactive) | -0.000123 (inactive) | 0.00843 (inactive) | 10.7% (inactive) | 23.8% (inactive)
N#CC1=C(N)Oc2n[nH]c(-c3cccs3)c2C1c1cccs1 (stereo unspecified) | 562 | -15.3% (inactive) | 4.7% (inactive) | 99.1 | -80.1% (inactive) | 113 | -0.396 (inactive) | -1.8e-05 (inactive) | 0.00605 (inactive) | 13.4% (inactive) | 17.8% (inactive)
COc1ccccc1NC(=O)N1c2ccc(F)cc2CCC1C (stereo unspecified) | 407 | -2.5% (inactive) | 2.1% (inactive) | 108 | -58.6% (inactive) | 111 | -0.567 (inactive) | -5e-06 (inactive) | 0.00635 (inactive) | 16.7% (inactive) | 24.1% (inactive)
COc1ccc(OC)c(NC(=O)c2cn(C)c(=O)c3cc(OC)c(OC)cc23)c1 | 782 | -20.3% (inactive) | 1.3% (inactive) | 97.7 | 10.9% (inactive) | 119 | -0.307 (inactive) | -1.5e-05 (inactive) | 0.00686 (inactive) | -16.7% (inactive) | -26.6% (inactive)
CC(=O)c1cccc(NC(=O)N2CCCC2C(=O)NCc2ccc(C)cc2)c1 (stereo unspecified) | 537 | -4.9% (inactive) | 6.2% (inactive) | 102 | -6.3% (inactive) | 120 | -0.216 (inactive) | -5.5e-06 (inactive) | 0.00664 (inactive) | 14.1% (inactive) | 23.1% (inactive)
COc1ccccc1-n1cnnc1SCC(=O)c1ccc[nH]1 | 544 | 6.1% (inactive) | 6.1% (inactive) | 96.8 | 17.5% (inactive) | 77.8 | -0.532 (inactive) | -4.3e-05 (inactive) | 0.00668 (inactive) | 9.86% (inactive) | 10.8% (inactive)
O=S(=O)(c1ccc(OCC(O)CN2CCN(c3ccccc3)CC2)cc1)N1CCOCC1 (stereo unspecified) | 603 | -34.9% (inactive) | -19.9% (inactive) | 104 | -19.7% (inactive) | 108 | -0.214 (inactive) | -1.7e-05 (inactive) | 0.00626 (inactive) | 13.5% (inactive) | -5.1% (inactive)
CCC1CCCCN1S(=O)(=O)c1ccc(C(=O)Nc2nnc(-c3cccs3)o2)cc1 (stereo unspecified) | 404 | 5.3% (inactive) | 8.5% (inactive) | 97 | -211% (inactive) | 111 | -0.486 (inactive) | -0.000271 (inactive) | 0.0055 (inactive) | 10.8% (inactive) | 16.6% (inactive)
N/C(Cn1nnc(-c2ccccc2)n1)=N\O | 707 | 5.4% (inactive) | -14.8% (inactive) | 108 | 12.5% (inactive) | 114 | -0.463 (inactive) | 2.3e-05 (inactive) | 0.00645 (inactive) | -16.8% (inactive) | 89.1% (active)
Cc1ccccc1CSCC(=O)c1c(N)n(C)c(=O)n(C)c1=O | 395 | 2.8% (inactive) | -5.9% (inactive) | 96.5 | 34.1% (inactive) | 103 | -0.475 (inactive) | 3.9e-05 (inactive) | 0.00961 (inactive) | -5.02% (inactive) | -20.8% (inactive)
O=C(NC1CCCC1)c1cc(-c2cccs2)on1 | 443 | -5.1% (inactive) | -2.2% (inactive) | 99.3 | 16.1% (inactive) | 105 | -0.441 (inactive) | -2.8e-06 (inactive) | 0.00483 (inactive) | -40.4% (inactive) | -146% (inactive)
